Measured values of several laboratories.
Lines come from different studies, so protocols differ.
Observed: binding
ERBB2: Receptor tyrosine-protein kinase erbB-2 (ERBB2, Homo sapiens, UniProt P04626)

SMILES | target | method | pH | notes | Kd [µM]
O=c1cccccc1O | Carbonic anhydrase 2 (CA2, Homo sapiens, UniProt P00918) | ITC |  |  | 1680
Cc1ccc(NC(=O)c2ccc(CN3CCS(=N)(=O)CC3)cc2)cc1Nc1nccc(-c2cccnc2)n1 | Tyrosine-protein kinase ABL1, non-phosphorylated (ABL1, Homo sapiens, UniProt P00519) | competition with immobilised ligand |  |  | 0.079
CC#CC(=O)N1CC[C@@H](n2cc(-c3ccc(Oc4c(F)cccc4F)cc3)c3c(N)n[nH]c(=O)c32)C1 | ERBB2 | competition with immobilised ligand |  |  | > 3
FC(F)(F)c1n[nH]cc1-c1nc2ccc3[nH]ncc3c2c2c1CCCC2 | Tyrosine-protein kinase ABL1, phosphorylated (ABL1, Homo sapiens, UniProt P00519) | competition with immobilised ligand |  |  | 7.2
N#CC1(c2ccc(NC(=O)c3cccnc3NCc3ccncc3)cc2)CCCC1 | AMP-activated protein kinase (AMPK) alpha-1/beta-1/gamma-1 (PRKAG1/PRKAA1/PRKAB1, Homo sapiens, UniProt P54619+Q13131+Q9Y478) | SPR |  |  | 2.49
Cc1cnc(-c2ccc(-c3ccc(NC(=O)Nc4c(F)cc(F)cc4F)cc3F)c3c2C(=O)NC3)[nH]1 | Tyrosine-protein kinase ITK/TSK (ITK, Homo sapiens, UniProt Q08881) | competition with immobilised ligand |  |  | 0.0059
Cc1cc2nc3c(=O)[nH]c(=O)nc-3n(C[C@H](O)[C@H](O)[C@H](O)COP(=O)(O)OP(=O)(O)OC[C@H]3O[C@@H](n4cnc5c(N)ncnc54)[C@H](O)[C@@H]3O)c2cc1C | Cytotoxic granule associated RNA binding protein TIA1 (TIA1, Homo sapiens, UniProt P31483) |  |  | lysate | 0.038
CC(C)C[C@H](NC(=O)[C@H](C)NC(=O)[C@@H](NC(=O)[C@H](CCCCN)NC(=O)[C@H](CC(=O)O)NC(=O)[C@H](Cc1ccc(OP(=O)(O)O)cc1)NC(=O)[C@H](C)NC(=O)[C@H](CC(N)=O)NC(=O)[C@@H]1CCCN1C(=O)[C@@H](NC(=O)[C@H](CCCNC(=N)N)NC(=O)[C@H](CCCCN)NC(=O)CCCCCNC(=O)CCCC[C@@H]1SC[C@@H]2NC(=O)N[C@@H]21)C(C)C)[C@@H](C)O)C(=O)N[C@@H](C)C(=O)N[C@@H](CC(C)C)C(=O)N[C@@H](CCC(=O)O)C(=O)O | Tyrosine-protein kinase ABL1, SH2 (ABL1, Homo sapiens, UniProt P00519) | ITC |  |  | 85.5
Cc1cc(Nc2cc3ncccc3c(N[C@@H]3C[C@H]4CC[C@@H](C3)N4CCC#N)n2)n[nH]1 | Mitogen-activated protein kinase kinase kinase 2 (MAP3K2, Homo sapiens, UniProt Q9Y2U5) | competition with immobilised ligand |  |  | 0.019
COc1cc(Nc2ncc3c(n2)-c2ccc(Cl)cc2C(c2c(F)cccc2OC)=NC3)ccc1C(=O)O | Protein-tyrosine kinase 2-beta (PTK2B, Homo sapiens, UniProt Q14289) |  |  | lysate | 2.99
CC(C)C[C@H](NC(=O)[C@H](CO)NC(=O)[C@H](Cc1ccc(O)cc1)NC(=O)[C@H](CS)NC(=O)[C@H](CS)NC(=O)[C@@H](N)CCCCN)C(=O)O | ERBB2 | fluorescence | pH 7.4 |  | 0.18
COc1ccc2c(c1)sc(-c1ccc(N(C)C)cc1)[n+]2C | Alpha-synuclein, fibril (SNCA, Homo sapiens, UniProt P37840) | SPR |  |  | 72.3
